Assay outcomes from PubChem BioAssay.
A selection: hits, their analogues and other compounds. The true share with any hit is near 3.7%.
Kir21 block = inhibitors of mouse Kir2.1 inward-rectifier potassium channel; P35561; HEK293-Kir2.1, FluxOR thallium flux fluorescence; hits give low values; B-score at 10 µM; 0.85% of 310,000 active;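 active means fluorescence ratio B-score at or below minus 3 SD of library scores, with starting-brightness B-score within 2 SD, cut at about -4.2 in these data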;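 further: channel flux triggered by added potassium and thallium sulfate stimulus; B-score of peak minus minimum fluorescence over baseline after thallium stimulus; more negative B-score means stronger Kir2.1 block with less thallium influx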
KCNK3 inh = human KCNK3 channel inhibition, primary screen. CHO-KCNK3 thallium flux, FluxOR fluorescence; hits give low values. B-score at 10 µM. 0.84% of 340,000 active. AID 602410;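 active means B-score under library mean minus 4 SD, starting fluorescence ratio at most library mean plus 5 SD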;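 further: more negative B-score means stronger inhibition of thallium flux through KCNK3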
KCNQ1 act = human KCNQ1 channel potentiation or activation; P51787; CHO-K1 KCNQ1, thallium flux FluxOR fluorescence; hits give high values; B-score at 10 µM; 0.35% of 310,000 active; AID 2648;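 active means fluorescence ratio B-score, a plate-corrected score, at least three library SD, with initial intensity B-score within 5 SD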
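System: CHO-K1 cells stably expressing KCNQ1 / Medium: assay buffer for compound exposure, DMSO matched across wells / Reagent: thallium- and potassium-containing depolarizing buffer / Compound: one concentration, matched DMSO / Incubation: 20 min compound pretreatment at room temperature / Measured by: kinetic FluxOR fluorescence, 10 s baseline plus 110 s post-stimulus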
KCNK9 block = inhibitors of human KCNK9 two-pore domain potassium channel; Q9NPC2; HEK293 KCNK9, FluxOR thallium flux fluorescence; hits give low values; B-score at 10 µM; 1.2% of 310,000 active;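 active means ratio B-score over 3 SD below the library mean, with starting fluorescence within 5 SD of its mean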;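 further: negative B-score means less thallium flux so channel inhibition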
KCNQ1 block = human KCNQ1 channel inhibition; P51787; CHO-K1 KCNQ1, FluxOR thallium flux fluorescence; hits give high values; B-score at 10 µM; 1.3% of 310,000 active;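 active means compounds whose thallium flux B-score, printed positive for inhibition, exceeds three library SD while starting fluorescence stays within three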;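 further: channel opened by potassium depolarization with thallium stimulus after 20 min compound exposure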
hERG rescue = hERG (human) protection from proarrhythmic block | 0.51% of 310,000 active | activation (rescue from dofetilide block), less the hit threshold, % at 10 µM | CHO-hERG, FluxOR thallium flux, dofetilide IC70 present | Q12809 | AID 1511;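 active means activation above the mean of controls blocked by dofetilide plus 5 SD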;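 further: thallium influx through hERG after potassium depolarization seen as dye fluorescence rise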
Target sequence (Q12809 whole entry, looked up): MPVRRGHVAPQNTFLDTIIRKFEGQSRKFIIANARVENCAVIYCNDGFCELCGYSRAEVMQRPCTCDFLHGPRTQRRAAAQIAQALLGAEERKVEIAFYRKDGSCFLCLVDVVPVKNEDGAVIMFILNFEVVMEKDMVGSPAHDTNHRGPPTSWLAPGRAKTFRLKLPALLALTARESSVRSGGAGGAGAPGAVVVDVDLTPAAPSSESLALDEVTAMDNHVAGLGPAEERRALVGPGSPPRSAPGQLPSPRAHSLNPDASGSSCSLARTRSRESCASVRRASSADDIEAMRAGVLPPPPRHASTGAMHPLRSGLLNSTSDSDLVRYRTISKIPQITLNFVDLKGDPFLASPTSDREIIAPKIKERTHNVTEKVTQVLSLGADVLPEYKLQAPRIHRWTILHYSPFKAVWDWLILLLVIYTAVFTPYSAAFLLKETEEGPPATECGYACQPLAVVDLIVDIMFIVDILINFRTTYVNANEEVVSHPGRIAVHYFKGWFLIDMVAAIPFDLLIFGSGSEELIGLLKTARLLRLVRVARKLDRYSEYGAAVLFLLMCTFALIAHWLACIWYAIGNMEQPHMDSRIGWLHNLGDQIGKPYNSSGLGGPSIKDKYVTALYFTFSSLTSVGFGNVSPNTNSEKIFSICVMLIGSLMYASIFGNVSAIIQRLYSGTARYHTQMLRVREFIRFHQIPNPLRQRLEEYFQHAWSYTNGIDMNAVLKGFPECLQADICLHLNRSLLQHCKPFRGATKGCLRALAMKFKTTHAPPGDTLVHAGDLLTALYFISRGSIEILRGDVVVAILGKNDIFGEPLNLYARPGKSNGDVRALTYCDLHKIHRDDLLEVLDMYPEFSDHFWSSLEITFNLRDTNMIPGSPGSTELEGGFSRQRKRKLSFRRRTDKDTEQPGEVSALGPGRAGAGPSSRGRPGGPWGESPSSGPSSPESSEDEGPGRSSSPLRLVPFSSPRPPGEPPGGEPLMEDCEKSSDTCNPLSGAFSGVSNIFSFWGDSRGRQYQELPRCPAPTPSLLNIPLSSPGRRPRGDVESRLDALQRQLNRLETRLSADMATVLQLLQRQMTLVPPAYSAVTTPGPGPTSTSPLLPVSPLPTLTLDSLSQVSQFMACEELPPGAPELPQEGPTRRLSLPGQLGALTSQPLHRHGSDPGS
* hit, by the source's call; i = inactive; nt = no result given.

SMILES | Kir21 block | KCNK3 inh | KCNQ1 act | KCNK9 block | KCNQ1 block | hERG rescue
N[C@@H](Cc1c[nH]c2ccccc12)c1nnc(SCc2ccc(Cl)cc2)o1 | -5.22* | i | i | i | i | -6.7
CSc1nc(Cl)c(Br)c(N2CC2)n1 | nt | i | nt | nt | nt | nt
Cc1cccc2c1=NC(=O)/C(=C/c1c(O)[nH]c(=O)[nH]c1=O)C=2 | 3.02 | i | i | i | i | -3.2
COC(=O)C1=C(c2ccc(C(C)=O)cc2)C[C@@H]2CC[C@H]1N2C(=O)NC1Cc2ccccc2C1 | nt | i | nt | nt | nt | nt
Cc1cc(=O)[nH]c(CCl)n1 | 0.57 | i | i | i | i | 0.9
CCOC(=O)c1ccc2[nH]c(-c3ccc(S(=O)(=O)F)cc3)cc(=O)c2c1 | -0.35 | i | i | i | i | -9.0
CC1CCCC(C)N1/N=C/c1c[nH]c2ccc(Br)cc12 (centres undefined) | -4.32* | i | i | i | 6* | -15.4
Cc1[nH]n(-c2ccccc2)c(=O)c1C(c1ccc([N+](=O)[O-])cc1)c1c(C)[nH]n(-c2ccccc2)c1=O | 0.2 | i | i | i | 7* | -8.4
Cc1[nH]c2ccc(OC(F)(F)F)cc2c1CCNCc1cccc([N+](=O)[O-])c1 | -2.14 | i | i | i | i | -14.4
COc1ccc(Br)cc1CNCCc1ccc2c(c1)OCO2 | -4.51* | i | i | i | i | -6.4
Cc1nc2ccccc2c(=O)n1-c1ccncc1 | -0.01 | i | i | i | i | -10.6
CN[C@@H]1C[C@@H](c2ccc(Cl)c(Cl)c2)c2ccccc21 | -11.4* | nt | i | i | i | -18.9
CNC(=O)c1cccn(Cc2ccc(C(F)(F)F)cc2)c1=O | 0.15 | i | i | i | i | -2.4
N#CC1=C(N)Oc2cc(O)ccc2C1c1ccc2c(c1)OCO2 (centres undefined) | 0.19 | i | i | -7.52* | i | -10.7
CCCCCCn1c(O)c(/C=N/N2CCCCCC2)c(=O)[nH]c1=O | -0.88 | i | i | i | i | -5.3
COc1ccc(CCNCc2ccc(SC)cc2)cc1 | -5.54* | nt | i | i | i | -9.7
O=C1c2ccccc2C2(c3ccc(Cl)cc3)NCCN12 (centres undefined) | -0.08 | i | i | i | i | 4.8*
CC#CP(=O)(OCC)C(O)(c1ccccc1)C(F)(F)F (centres undefined) | -1.32 | i | i | i | i | -9.1
Cc1ccccc1N1C(=O)/C(=C/c2ccco2)C(=O)NC1=S | 0.55 | nt | i | i | i | 13.1*
CCCCn1c(=O)c(C(=O)Nc2ccc(C)cn2)c(O)c2ccccc21 | -0.48 | i | i | -7.7* | i | -6.4
Cc1c(Cl)cccc1NC(=S)N1CC2CC(C1)c1cccc(=O)n1C2 (centres undefined) | 1 | i | 30* | i | i | -4.2
CC(=O)OC(C)(C)/C=C/C(=O)C(C)(O)C1[C@H](O)C[C@@]2(C)C3CC=C4C(CC[C@@H](O)C4(C)C)[C@]3(CO)C(=O)C[C@]12C (some centres undefined) | -1.15 | i | 13* | i | i | 3.4
CC[n+]1c(/C=C/N(C)c2ccccc2)sc2ccc(Cl)cc21 | 0.38 | i | i | i | 6* | -22.9
Cc1cccc(CN2CCCN(Cc3ccc(Cl)cc3)S2(=O)=O)c1 | -0.45 | i | i | i | i | -5.4
CC(C)n1c(O)c(C2c3cc(Cl)ccc3Oc3[nH]c(=O)n(C(C)C)c(=O)c32)c(=O)[nH]c1=O (centres undefined) | -4.32* | i | i | i | i | -23.7
SMILES | Kir21 block | KCNK3 inh | KCNQ1 act | KCNK9 block | KCNQ1 block | hERG rescue
CCC(=Nc1ccccc1N)c1c(O)[nH]c(=O)[nH]c1=O | 0.27 | i | i | i | i | -2.9
CC1=CC2/C=C(\C)CCC(O)C(O)/C=C/C(=O)C23C(=O)NC(CC(C)C)C3C1C (centres undefined) | -7.11* | i | 10* | i | i | -11.7
Cc1cccc(OP(=O)(Oc2ccccc2)OC(c2ccccc2)C(F)(F)F)c1 (centres undefined) | -0.11 | i | i | i | 8* | -11.2
COc1ccc(C2CN(C)CC2C(=O)c2ccc(F)cc2)cc1Cl (centres undefined) | 0.92 | i | i | i | i | -13.9
COC(=O)C1C2c3ccccc3OC1(C)N=c1s/c(=C/c3cn(C)nc3C)c(=O)n12 (centres undefined) | -0.02 | i | i | i | i | -0.2
c1ccc(C[n+]2ccccc2)cc1 | -1.12 | i | i | i | 7* | -6.9
CCC(C)c1ccc(N2C(=O)NC(=O)/C(=C/c3cccn3CCOc3ccc(C)cc3)C2=O)cc1 (centres undefined) | -0.46 | i | i | i | 7* | -11.2
CN1C(=O)C(=Cc2ccccc2OCc2ccccc2Cl)C(=O)N(C)C1=O | -2.96 | i | i | i | i | -7.8
CCCn1c(C)c(C(=O)c2cccc3ccccc23)c2ccccc21 | nt | -10.5* | nt | nt | nt | nt
Cc1cccc(NP(=O)(Oc2ccccc2F)Oc2ccccc2F)c1 | -1 | i | i | -7.22* | i | -27.3
CN(C)CC#CCn1c2ccccc2c2ccccc21 | -5.59* | i | i | i | i | -7.1
CCOc1cc(CNCCc2c[nH]c3ccccc23)cc(Cl)c1OCC | -7.58* | i | i | i | i | -17.9
Clc1ccc(Cn2ccnc2)cn1 | -0.02 | i | i | i | i | -11.1
COc1ccc(-n2c(C)nc3ccccc3c2=O)c([N+](=O)[O-])c1 | 0.22 | i | i | i | i | -6.5
O=c1[nH]c(=S)[nH]c(O)c1/C=C1/C=c2ccccc2=N1 | -0.72 | i | i | i | i | 45.2*
Cc1c(NP(=S)(C(C)(C)C)C(C)(C)C)c(=O)n(-c2ccccc2)n1C | -1.14 | i | i | i | i | -5.2
COC(=O)C1=C(c2ccccc2OCc2ccccc2)C[C@@H]2CC[C@H]1N2C(=O)NCCOc1ccccc1 | nt | i | nt | nt | nt | nt
O=c1c(C=NCCN2CCNCC2)c(O)n(C2CCCCC2)c(=O)n1C1CCCCC1 | -2.85 | i | 11* | i | i | -10.1
O=C1NC(=O)N(c2ccc3c(c2)OCO3)C(=O)/C1=C/c1ccc(N2CCCCC2)o1 | -4.29* | i | i | -7.66* | 6* | -19.2
CC(=O)C1C2c3ccccc3O[C@@]1(C)N=c1s/c(=C/c3ccoc3)c(=O)n12 (some centres undefined) | -1.04 | i | i | i | 7* | -4.9
Cc1ccc(NS(=O)(=O)c2ccc(OCC(=O)N3CCN(C)CC3)cc2)cc1 | 0.63 | i | i | i | i | -15.4
C/C=C(\C)C(=O)OC1C(C)=C2C(C1OC(=O)CCCCC)C(C)(OC(C)=O)CC(OC(=O)CCC)C1(O)C2OC(=O)C1(C)O (centres undefined) | 0.08 | nt | 14* | i | i | -12.9
CS(=O)(=O)N1CCN(C(=N)N[N+](=O)[O-])CC1 | -0.48 | i | i | i | i | -7.7
O=c1[nH]c(=S)n(C2CC2)c(O)c1C=NCCN1CCOCC1 | -0.87 | i | i | i | i | -12.5
CC(=O)OC1CC[C@]2(C#N)[C@H]3CC[C@]4(C)[C@H](C5C=CC(=O)O5)CCC4(O)C3CCC2(O)C1 (some centres undefined) | 0.67 | i | i | i | i | -4.0
CC=C(CC)C1(CC)C(=O)NC(=S)NC1=O | nt | i | nt | nt | nt | nt
